# Test results reported in ChEMBL document CHEMBL3616459, “Antimicrobial peptides with potential for biofilm eradication: synthesis and structure activity relationship studies of battacin peptides” (J Med Chem, 2015).
# Active and inactive are the calls of the source. The rule behind the calls is not given here. Non-standard residues stand in square brackets, D forms with d. Residues, ends and D or L forms follow the SMILES beside them. ξ: configuration not given here. *: point of attachment. Hexanoyl(4ξ-Me) = CCC(C)CCC(=O)*; dDab = NCC[C@@H](N)C(=O)O; Dab = NCC[C@H](N)C(=O)O
# Legend:
# [1] = Antimicrobial activity against Pseudomonas syringae pv. actinidiae 16027 after 24 hrs by spectrophotometry; type: functional; conditions: Pseudomonas syringae, 16027, 24 h
# Procedure, shortened: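 Broth microdilution in Luria broth. Overnight culture from a single colony, grown at 28 °C (Ea1501, Psa) or 37 °C (E. coli, S. aureus), adjusted to OD600 0.6. Peptide dissolved in LB with 0.5% acetic acid as a dilution series; 50 μL peptide plus 50 μL culture per well, triplicates.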
# Escherichia coli [2] = test: Bactericidal activity against Escherichia coli assessed as reduction in bacterial count at 2 to 4 times MIC up to 9 hrs by time-kill assay relative to control; type: functional
# Procedure, shortened: (§1)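 Time-kill assay. Overnight culture diluted in LB to mid-log phase, 10^5–10^8 CFU/mL; 100 μL added to 10 mL peptide in LB at 1×, 2×, 4× and 20× MIC. Incubated with shaking at 100 rpm, at 28 °C (Ea1501, Psa) or 37 °C (E. coli, P. aeruginosa, S. aureus). Samples at 0, 0.5, 1, 3, 6, 9 and 24 h serially diluted in 0.9% saline and plated; colonies counted after 24 h. Run in duplicate. Bactericidal means ≥2-log10 CFU/mL drop versus the no-antibiotic control.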
# Escherichia coli [3] = test: Bactericidal activity against Escherichia coli assessed as reduction in bacterial count at 2 to 4 times MIC after 24 hrs by time-kill assay relative to control; type: functional, organism-based; procedure, shortened: as §1
# Erwinia amylovora [4] = test: Bactericidal activity against Erwinia amylovora 1501 at 2 to 20 times MIC up to 6 hrs by time-kill assay; type: functional, organism-based; procedure, shortened: as §1
# Erwinia amylovora [5] = test: Bactericidal activity against Erwinia amylovora 1501 at 2 to 20 times MIC after 9 hrs by time-kill assay; type: functional, organism-based; procedure, shortened: as §1
# Staphylococcus aureus [6] = test: Bactericidal activity against Staphylococcus aureus at 4 to 20 times MIC after 3 hrs by time-kill assay; type: functional, organism-based; procedure, shortened: as §1
# Staphylococcus aureus [7] = test: Bactericidal activity against Staphylococcus aureus at 4 to 20 times MIC after 24 hrs by time-kill assay; type: functional, organism-based; procedure, shortened: as §1
# Pseudomonas syringae = test: Inhibition of Pseudomonas syringae pv. actinidiae 16027 biofilm formation at 5 uM after 48 hrs; type: functional
# Procedure, shortened: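 Psa16027 overnight culture (OD600 0.3) grown at 28 °C in LB. 50 μL peptide in LB (1–100 μM) plus 50 μL diluted culture, triplicates, incubated 48 h at 28 °C at 50 rpm. Wells stained with 1% crystal violet for 5 min and washed; stain solubilized in 96% ethanol and A560 read as biofilm mass. For imaging, 12-well plates were used and stained biofilms viewed at 400×.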
# [8] = tested on: Pseudomonas syringae pv. actinidiae; test: Antimicrobial activity against Pseudomonas syringae pv. actinidiae 16027 preformed biofilms after 48 hrs by crystal violet staining-based microscopy; type: functional
# Procedure, shortened: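 Psa16027 biofilms formed 48 h without peptide, then washed. 100 μL of peptide (1, 5 or 50 μM) in LB, or LB alone, added and incubated a further 24 h at 28 °C. Crystal violet staining followed, with A560 estimation of biofilm mass and microscopy.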
# Staphylococcus aureus [9] = test: Antimicrobial activity against Staphylococcus aureus preformed biofilms at 10 to 25 uM after 48 hrs; type: functional, organism-based
# Escherichia coli [10] = test: Antimicrobial activity against Escherichia coli assessed as perturbed cell membrane at 2 times MIC measured after 24 hrs by scanning electron microscopy; type: functional, organism-based
# Procedure, shortened: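 Bacteria grown to OD600 0.3 in LB on glass slides for 24 h, then washed with 10 mM sodium phosphate pH 7.4. Treated 20 min with peptide in LB at twice the upper limit of its MIC, washed, and fixed in 4% glutaraldehyde 1 h. Dehydrated through graded ethanol, dried at 60 °C, platinum coated, and imaged by SEM at 10 kV.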
# Pseudomonas aeruginosa = test: Antimicrobial activity against Pseudomonas aeruginosa assessed as inner membrane permeability at 0.5 to 100 uM measured after 60 min by propidium iodide uptake assay
compound,measurement,setting,value
CCC(C)CCC(=O)N[C@H](CCN)C(=O)N[C@@H](CCN)C(=O)N[C@@H](CCN)C(=O)N[C@@H](CC(C)C)C(=O)N[C@H](Cc1ccccc1)C(=O)N[C@@H](CCN)C(=O)N[C@@H](CCN)C(=O)N[C@@H](CC(C)C)C(N)=O (stereo partly drawn) ({Hexanoyl(4ξ-Me)}-[dDab][Dab][Dab]L[dF][Dab][Dab]L-NH2),MIC,[1],1 µM
same,Activity,Escherichia coli [2],>3 deltalog10CFU/ml
same,Activity,Escherichia coli [3],inactive
same,Activity,Erwinia amylovora [4],Active
same,Activity,Erwinia amylovora [5],Active
same,Activity,Staphylococcus aureus [6],Active
same,Activity,Staphylococcus aureus [7],Active
same,inhibition,Pseudomonas syringae,Active
same,Activity,[8],Active
same,Activity,Staphylococcus aureus [9],Active
same,Activity,Escherichia coli [10],Active
same,Activity,Pseudomonas aeruginosa,Active
